Calls of active or inactive are those of the source. The rule behind the calls is not given here.
Legend:
HCT-116 [1] = assay: Induction of cell cycle arrest in human HCT-116 cells assessed as number of cells at G2/M phase at 10 uM after 24 hrs in presence of 10% serum by flow cytometry analysis (reference value: 13.1%); type: functional
Procedure, shortened: (§1)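 HCT116 cells in McCoy's 5A were serum-starved 72 h in 0.1% serum, then released for 24 h into 10% serum with or without compound. They were fixed in 70% ethanol, RNase-treated (3 mg/mL, 30 min, 37 °C) and stained with 50 μg/mL propidium iodide. Flow cytometry on FL-2 area with doublet gating gave the percentages in sub-G1, G0/G1, S and G2/M.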

U2OS [2] = assay: Induction of cell cycle arrest in human U2OS cells expressing pRb negative assessed as percentage of cells at S phase at 10 uM after 24 hrs by flow cytometry analysis (reference value: 30.3%); type: functional
[3] = biological target: Insulin-like growth factor 1 receptor (Homo sapiens, UniProt P08069); assay: Inhibition of GST-tagged human IGF-1R expressed in baculovirus infected Sf9 cells using tyrosine-containing peptide substrate in presence of ATP
U2OS [4] = assay: Induction of cell cycle arrest in human U2OS cells assessed as percentage of cells at G0/G1 phase, cells were released from mimosine block prior to compound addition at 10 uM after 38 hrs by flow cytometry analysis (reference value: 39.6%); type: functional
HCT-116 [5] = assay: Antitumor activity against human HCT-116 cells xenografted in nude mouse assessed as decrease tumor growth at 30 mg/kg, ip administered every 12 hrs measured after 29 days; type: functional, organism-based
Procedure, shortened: (§2)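 Female BALB/c nu/nu mice (19–21 g), 8 per group, injected s.c. with 0.1 mL HCT116 suspension (1 × 10^7 viable cells/mL in Hanks' buffer). Treatment started at about 100 mm3 (day 20). Dosing i.p. in 5% DMSO/0.05% Tween 80/95% saline at 10 mL/kg for 29 days; vehicle controls. Caliper volumes taken blinded every 2–4 days as length × width² × π/6. Dunnett ANOVA; growth rate compared as log-volume slopes.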

U2OS [6] = assay: Induction of cell cycle arrest in human U2OS cells assessed as percentage of cells at S phase, cells were released from mimosine block prior to compound addition at 5 uM after 16 hrs by flow cytometry analysis (reference value: 33%); type: functional
U2OS [7] = assay: Induction of cell cycle arrest in human U2OS cells assessed as percentage of cells at SubG1 phase, cells were released from mimosine block prior to compound addition at 10 uM after 38 hrs by flow cytometry analysis (reference value: 5%); type: functional
NIH3T3 [8] = assay: Induction of cell cycle arrest in mouse NIH3T3 cells expressing pRb-negative assessed as percentage of cells at S phase at 10 uM after 24 hrs by flow cytometry analysis (reference value: 20%); type: functional
HCT-116 [9] = assay: Induction of cell cycle arrest in human HCT-116 cells assessed as number of cells at G2/M phase at 5 uM after 24 hrs in presence of 10% serum by flow cytometry analysis (reference value: 13.1%); type: functional; procedure, shortened: as §1
MRC5 [10] = assay: Induction of cell cycle arrest in human MRC5 cells assessed as number of cells at S phase at 5 uM after 24 hrs in presence of 10% serum by flow cytometry analysis (reference value: 16.1%); type: functional
[11] = biological target: Hepatocyte growth factor receptor (Homo sapiens, UniProt P08581); assay: Inhibition of GST-tagged human c-met expressed in baculovirus infected Sf9 cells using tyrosine-containing peptide substrate in presence of ATP
NIH3T3 [12] = assay: Induction of cell cycle arrest in mouse NIH3T3 cells expressing pRb assessed as percentage of cells at G0/G1 phase at 5 uM after 24 hrs by flow cytometry analysis (reference value: 44.7%); type: functional
HCT-116 [13] = assay: Antitumor activity against human HCT-116 cells xenografted in nude mouse assessed as decrease tumor volume at 30 mg/kg, ip administered every 12 hrs measured after 29 days; type: functional, organism-based; conditions: time 29.0 day; procedure, shortened: as §2
U2OS [14] = assay: Induction of cell cycle arrest in human U2OS cells assessed as percentage of cells at SubG1 phase, cells were released from mimosine block prior to compound addition at 5 uM after 16 hrs by flow cytometry analysis (reference value: 2.2%); type: functional
U2OS [15] = assay: Induction of cell cycle arrest in human U2OS cells assessed as percentage of cells at SubG1 phase, cells were released from mimosine block prior to compound addition at 5 uM after 38 hrs by flow cytometry analysis (reference value: 5%); type: functional
U2OS [16] = assay: Induction of cell cycle arrest in human U2OS cells assessed as percentage of cells at G0/G1 phase, cells were released from mimosine block prior to compound addition at 10 uM after 16 hrs by flow cytometry analysis (reference value: 17.2%); type: functional
U2OS [17] = assay: Induction of cell cycle arrest in human U2OS cells assessed as percentage of cells at G2/M phase, cells were released from mimosine block prior to compound addition at 10 uM after 16 hrs by flow cytometry analysis (reference value: 47.6%); type: functional
MRC5 [18] = assay: Induction of cell cycle arrest in human MRC5 cells assessed as number of cells at G2/M phase at 10 uM after 24 hrs in presence of 10% serum by flow cytometry analysis (reference value: 14.9%); type: functional
U2OS [19] = assay: Induction of cell cycle arrest in human U2OS cells expressing pRb assessed as percentage of cells at S phase at 5 uM after 24 hrs by flow cytometry analysis (reference value: 19.9%); type: functional
HCT-116 [20] = assay: Induction of cell cycle arrest in human HCT-116 cells assessed as number of cells at S phase at 5 uM after 24 hrs in presence of 10% serum by flow cytometry analysis (reference value: 36.3%); type: functional; procedure, shortened: as §1
NIH3T3 [21] = assay: Induction of cell cycle arrest in mouse NIH3T3 cells expressing pRb assessed as percentage of cells at G0/G1 phase at 10 uM after 24 hrs by flow cytometry analysis (reference value: 44.7%); type: functional
U2OS [22] = assay: Induction of cell cycle arrest in human U2OS cells assessed as percentage of cells at G2/M phase, cells were released from mimosine block prior to compound addition at 5 uM after 16 hrs by flow cytometry analysis (reference value: 47.6%); type: functional
HCT-116 [23] = assay: Induction of cell cycle arrest in human HCT-116 cells assessed as number of cells at G0/G1 phase at 10 uM after 24 hrs in presence of 10% serum by flow cytometry analysis (reference value: 49.5%); type: functional; procedure, shortened: as §1
U2OS [24] = assay: Induction of apoptosis in human U2OS cells assessed as number of apoptotic cells at 5 uM after 48 hrs by TUNEL staining based fluorescence analysis (reference value: 0.61%); type: functional
U2OS [25] = assay: Induction of apoptosis in human U2OS cells assessed as number of apoptotic cells at 10 uM after 48 hrs by TUNEL staining based fluorescence analysis (reference value: 0.61%); type: functional
MRC5 [26] = assay: Induction of cell cycle arrest in human MRC5 cells assessed as number of cells at G0/G1 phase at 10 uM after 24 hrs in presence of 10% serum by flow cytometry analysis (reference value: 64.1%); type: functional

Sequence of Insulin-like growth factor 1 receptor (P08069 31-736 limits assumed): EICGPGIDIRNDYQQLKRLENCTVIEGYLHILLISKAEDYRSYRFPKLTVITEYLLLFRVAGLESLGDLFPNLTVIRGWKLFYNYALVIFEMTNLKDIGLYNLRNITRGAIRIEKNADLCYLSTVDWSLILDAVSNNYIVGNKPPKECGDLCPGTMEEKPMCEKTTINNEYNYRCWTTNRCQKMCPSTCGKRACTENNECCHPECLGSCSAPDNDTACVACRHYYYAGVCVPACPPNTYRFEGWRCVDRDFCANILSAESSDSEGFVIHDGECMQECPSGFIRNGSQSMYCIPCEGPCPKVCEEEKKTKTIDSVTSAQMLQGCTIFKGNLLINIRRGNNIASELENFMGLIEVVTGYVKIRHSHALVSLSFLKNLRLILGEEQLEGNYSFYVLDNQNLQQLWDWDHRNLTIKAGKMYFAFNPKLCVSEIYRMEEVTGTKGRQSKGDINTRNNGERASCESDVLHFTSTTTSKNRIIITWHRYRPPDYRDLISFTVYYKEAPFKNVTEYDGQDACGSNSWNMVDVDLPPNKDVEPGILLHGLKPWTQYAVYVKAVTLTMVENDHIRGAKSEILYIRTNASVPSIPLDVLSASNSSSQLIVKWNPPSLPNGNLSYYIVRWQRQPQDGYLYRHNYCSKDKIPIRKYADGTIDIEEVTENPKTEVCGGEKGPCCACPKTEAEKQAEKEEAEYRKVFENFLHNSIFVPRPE
Sequence of Insulin-like growth factor 1 receptor (P08069 741-1367 limits assumed): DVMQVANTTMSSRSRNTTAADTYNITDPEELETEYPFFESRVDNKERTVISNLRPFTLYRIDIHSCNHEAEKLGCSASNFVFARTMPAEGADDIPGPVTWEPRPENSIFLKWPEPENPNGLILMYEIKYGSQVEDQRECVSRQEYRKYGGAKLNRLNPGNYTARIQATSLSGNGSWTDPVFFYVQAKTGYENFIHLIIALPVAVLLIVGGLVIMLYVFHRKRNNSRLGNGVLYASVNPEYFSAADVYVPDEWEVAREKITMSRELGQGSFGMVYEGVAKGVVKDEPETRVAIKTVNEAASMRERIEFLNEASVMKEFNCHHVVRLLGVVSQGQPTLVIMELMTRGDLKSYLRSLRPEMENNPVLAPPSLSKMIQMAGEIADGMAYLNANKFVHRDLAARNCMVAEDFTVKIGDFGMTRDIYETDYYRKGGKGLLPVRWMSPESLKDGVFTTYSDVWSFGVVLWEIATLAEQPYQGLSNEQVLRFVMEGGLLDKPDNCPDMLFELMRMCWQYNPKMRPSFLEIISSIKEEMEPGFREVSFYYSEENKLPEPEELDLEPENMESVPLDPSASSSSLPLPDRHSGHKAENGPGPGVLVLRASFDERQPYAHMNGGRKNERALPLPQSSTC
Sequence of Hepatocyte growth factor receptor (P08581 whole entry): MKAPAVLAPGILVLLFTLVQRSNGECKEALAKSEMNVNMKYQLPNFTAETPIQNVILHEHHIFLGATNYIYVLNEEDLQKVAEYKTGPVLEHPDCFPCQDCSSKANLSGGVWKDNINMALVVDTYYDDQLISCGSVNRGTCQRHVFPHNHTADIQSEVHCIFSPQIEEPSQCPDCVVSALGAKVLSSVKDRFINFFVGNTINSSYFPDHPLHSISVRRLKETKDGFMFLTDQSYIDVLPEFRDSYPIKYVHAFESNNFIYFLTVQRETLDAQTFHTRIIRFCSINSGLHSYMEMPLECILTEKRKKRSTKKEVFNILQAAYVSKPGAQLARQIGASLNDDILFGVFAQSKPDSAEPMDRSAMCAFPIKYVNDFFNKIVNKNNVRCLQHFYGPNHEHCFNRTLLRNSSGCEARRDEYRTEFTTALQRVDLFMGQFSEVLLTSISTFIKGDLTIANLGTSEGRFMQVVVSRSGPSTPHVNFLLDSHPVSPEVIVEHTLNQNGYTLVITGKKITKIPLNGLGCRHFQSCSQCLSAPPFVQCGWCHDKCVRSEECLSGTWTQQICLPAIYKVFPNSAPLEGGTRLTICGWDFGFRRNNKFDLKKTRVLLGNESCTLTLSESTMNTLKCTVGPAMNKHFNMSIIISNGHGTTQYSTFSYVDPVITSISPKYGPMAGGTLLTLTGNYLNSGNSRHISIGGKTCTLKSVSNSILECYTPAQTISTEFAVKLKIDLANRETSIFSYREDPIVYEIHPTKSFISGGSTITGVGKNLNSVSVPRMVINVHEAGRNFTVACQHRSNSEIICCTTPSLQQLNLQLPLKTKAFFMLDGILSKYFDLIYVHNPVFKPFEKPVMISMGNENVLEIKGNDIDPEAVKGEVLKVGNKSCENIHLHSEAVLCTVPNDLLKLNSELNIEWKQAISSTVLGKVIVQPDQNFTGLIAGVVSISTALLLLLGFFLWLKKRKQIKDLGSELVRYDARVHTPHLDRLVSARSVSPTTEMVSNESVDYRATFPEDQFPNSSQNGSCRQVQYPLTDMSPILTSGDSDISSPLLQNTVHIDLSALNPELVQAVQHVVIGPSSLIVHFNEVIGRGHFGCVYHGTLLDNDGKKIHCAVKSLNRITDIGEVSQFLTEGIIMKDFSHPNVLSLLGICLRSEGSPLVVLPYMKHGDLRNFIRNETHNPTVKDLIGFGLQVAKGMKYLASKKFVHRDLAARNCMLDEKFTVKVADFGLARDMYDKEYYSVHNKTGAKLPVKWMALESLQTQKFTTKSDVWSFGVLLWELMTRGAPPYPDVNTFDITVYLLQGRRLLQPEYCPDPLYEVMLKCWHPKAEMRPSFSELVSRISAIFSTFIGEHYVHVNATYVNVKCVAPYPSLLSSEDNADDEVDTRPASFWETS

Structure (SMILES): CCNc1cc(N[C@H]2CC[C@H](O)CC2)nc(Nc2ccc3c(ccn3Cc3ccccc3)c2)n1
- Activity (HCT-116 [1]): 13%
- Activity (U2OS [2]): 25.1%
- IC50 [3]: > 10 µM
- Activity (U2OS [4]): 14.3%
- Activity (HCT-116 [5]): Active
- Activity (U2OS [6]): 33%
- Activity (U2OS [7]): 56%
- Activity (NIH3T3 [8]): 11.6%
- Activity (HCT-116 [9]): 14.6%
- Activity (MRC5 [10]): 7.1%
- IC50 [11]: > 10 µM
- Activity (NIH3T3 [12]): 92.3%
- Activity (HCT-116 [13]): Active
- Activity (U2OS [14]): 12.8%
- Activity (U2OS [15]): 13.2%
- Activity (U2OS [16]): 16.7%
- Activity (U2OS [17]): 41%
- Activity (MRC5 [18]): 4.5%
- Activity (U2OS [19]): 11%
- Activity (HCT-116 [20]): 20.7%
- Activity (NIH3T3 [21]): 88.4%
- Activity (U2OS [22]): 47.6%
- Activity (HCT-116 [23]): 60.3%
- Activity (U2OS [24]): 1%
- Activity (U2OS [25]): 83.44%
- Activity (MRC5 [26]): 84.8%
